Test results taken from ChEMBL document CHEMBL3352166, “Structure-guided design and development of novel benzimidazole class of compounds targeting DNA gyraseB enzyme of Staphylococcus aureus” (Bioorg Med Chem, 2014).
≈ marks a conversion by molar mass, not a printed value.

What was measured:
DNA gyrase subunit B = DNA gyrase subunit B (Staphylococcus aureus, UniProt P0A0K8); test: Inhibition of Staphylococcus aureus DNA gyrase B ATPase activity
DNA gyrase = DNA gyrase (Staphylococcus aureus, UniProt P0A0K8+P20831); test: Inhibition of Staphylococcus aureus DNA gyrase-mediated supercoiling of relaxed DNA using pBR 322 as substrate by agarose gel electrophoresis analysis; assay type: protein-complex assay
Chain of DNA gyrase (P0A0K8 whole entry): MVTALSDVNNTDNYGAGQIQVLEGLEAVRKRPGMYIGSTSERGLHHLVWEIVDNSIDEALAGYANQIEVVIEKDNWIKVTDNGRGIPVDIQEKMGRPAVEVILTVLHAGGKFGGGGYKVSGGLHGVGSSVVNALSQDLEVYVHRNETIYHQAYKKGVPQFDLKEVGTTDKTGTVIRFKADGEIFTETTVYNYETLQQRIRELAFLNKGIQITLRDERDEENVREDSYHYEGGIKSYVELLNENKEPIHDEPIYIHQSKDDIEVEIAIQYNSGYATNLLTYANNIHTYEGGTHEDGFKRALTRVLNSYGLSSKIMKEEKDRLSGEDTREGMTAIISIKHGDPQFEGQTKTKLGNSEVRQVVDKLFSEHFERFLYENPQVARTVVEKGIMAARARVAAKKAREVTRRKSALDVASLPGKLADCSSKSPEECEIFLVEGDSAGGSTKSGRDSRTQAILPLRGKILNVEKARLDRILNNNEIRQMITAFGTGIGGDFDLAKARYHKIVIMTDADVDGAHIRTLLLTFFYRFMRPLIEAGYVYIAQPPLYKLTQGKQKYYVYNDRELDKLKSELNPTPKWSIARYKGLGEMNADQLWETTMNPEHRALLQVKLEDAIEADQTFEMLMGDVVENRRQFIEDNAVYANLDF
Chain of DNA gyrase (P20831 whole entry): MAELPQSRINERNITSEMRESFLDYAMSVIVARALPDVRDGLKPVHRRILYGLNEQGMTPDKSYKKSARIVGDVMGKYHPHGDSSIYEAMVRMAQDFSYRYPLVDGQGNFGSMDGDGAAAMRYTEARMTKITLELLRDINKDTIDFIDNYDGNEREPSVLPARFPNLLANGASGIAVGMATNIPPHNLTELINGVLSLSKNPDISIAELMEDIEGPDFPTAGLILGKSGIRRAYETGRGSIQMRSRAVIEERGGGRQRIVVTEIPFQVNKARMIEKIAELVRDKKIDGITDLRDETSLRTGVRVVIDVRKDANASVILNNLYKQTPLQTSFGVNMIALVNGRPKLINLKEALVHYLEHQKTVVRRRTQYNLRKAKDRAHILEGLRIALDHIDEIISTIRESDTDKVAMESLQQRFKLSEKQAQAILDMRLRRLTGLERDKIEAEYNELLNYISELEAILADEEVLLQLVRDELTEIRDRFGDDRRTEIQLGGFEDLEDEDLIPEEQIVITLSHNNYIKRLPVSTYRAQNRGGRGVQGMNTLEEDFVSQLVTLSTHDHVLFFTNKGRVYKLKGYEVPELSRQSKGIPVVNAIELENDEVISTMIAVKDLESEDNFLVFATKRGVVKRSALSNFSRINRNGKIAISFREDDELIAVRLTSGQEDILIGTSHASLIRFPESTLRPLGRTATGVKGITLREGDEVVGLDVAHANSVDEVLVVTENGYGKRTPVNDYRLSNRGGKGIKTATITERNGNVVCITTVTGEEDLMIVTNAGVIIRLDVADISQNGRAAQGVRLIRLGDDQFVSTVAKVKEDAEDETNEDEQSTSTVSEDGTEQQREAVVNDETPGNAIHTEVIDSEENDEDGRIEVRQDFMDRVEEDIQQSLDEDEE

Staphylococcus aureus [1] = test: Antimicrobial activity against Staphylococcus aureus MTCC 3160 after 16 to 24 hrs by agar dilution method; assay type: functional
How it was run: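 MIC by agar dilution per CLSI on Mueller-Hinton agar. Overnight colonies were suspended to about 10^6 cfu/mL, and 1 mL was added to 19 mL medium. Compounds were made up in 0.9% saline and tested over about 10 doubling dilutions, 100 µM to 0.1 µM. Plates ran 16-20 h at 35 °C in ambient air. MIC was the lowest concentration preventing visible growth.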

Staphylococcus aureus [2] = test: Antimicrobial activity against methicillin-resistant Staphylococcus aureus MTCC 96 after 16 to 24 hrs by agar dilution method; assay type: functional
How it was run: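 Agar dilution per CLSI guidelines on Mueller-Hinton agar. Overnight colonies suspended to about 10^6 cfu/mL, and 1 mL added to 19 mL medium. Stocks in 0.9% saline, tested over about 10 doubling dilutions from 100 µM to 0.1 µM. Plates incubated at 35 °C in ambient air for 16-20 h. MIC taken as the lowest concentration preventing visible growth.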

[3] = Cytotoxicity against human HEK293 cells assessed as reduction in cell viability at 100 uM after 72 hrs by MTT assay; assay type: cell-based; conditions: read-out: INH
How it was run: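 HEK-293 cells were seeded at 5000 per well and left 24 h, then washed. They were exposed to 100 µM in RPMI + 5% FBS + 1% penicillin/streptomycin, with final DMSO ≤0.5%, for 72 h at 37 °C in 5% CO2. DMSO-treated cultures served as controls. Viability was read by MTT at 570 nm, in triplicate, as percentage inhibition.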

Staphylococcus aureus [4] = test: Inhibition of biofilm formation in methicillin-resistant Staphylococcus aureus MTCC 96 after 24 hr incubation by tissue culture plate method; conditions: MTCC 96, 24 h

Chain of DNA gyrase subunit B (P0A0K8 whole entry): as the sequence (P0A0K8 whole entry) above

Structure (SMILES) | IC50 (DNA gyrase subunit B) [µM] | IC50 (DNA gyrase) [µM] | MIC (Staphylococcus aureus [1]) [µM] | MIC (Staphylococcus aureus [2]) [µM] | cytotoxicity at 72 h, 100 µM [3] [%] | IC50 (Staphylococcus aureus [4]) [µM]
COc1ccc2[nH]c(-c3ccc(NC(=O)COCC(=O)O)cc3)nc2c1 | 4.34 | 3.06 | 17.6 (≈ 6.25 µg/mL) | 17.6 (≈ 6.25 µg/mL) | 23.3 | 31.7
O=C(O)CC(=O)Nc1ccc(-c2nc3cc(F)ccc3[nH]2)cc1 | 13.4 | 16.3 | 79.8 (≈ 25 µg/mL) | 79.8 (≈ 25 µg/mL) | 18.1 | > 100
COc1ccc2[nH]c(-c3ccc(NC(=O)CC(=O)O)cc3)nc2c1 | 11.1 | 18.4 | 38.4 (≈ 12.5 µg/mL) | 76.8 (≈ 25 µg/mL) | 27.4 | > 100
O=C(O)CCC(=O)Nc1ccc(-c2nc3cc(Cl)ccc3[nH]2)cc1 | 11.2 | 9.8 | 36.4 (≈ 12.5 µg/mL) | 36.4 (≈ 12.5 µg/mL) | 31.7 | 53.2
O=C(O)CCCC(=O)Nc1ccc(-c2nc3cccnc3[nH]2)cc1 | 18.5 | 6.98 | 38.5 (≈ 12.5 µg/mL) | 38.5 (≈ 12.5 µg/mL) | 33.8 | 88.1
O=C(O)CCCC(=O)Nc1ccc(-c2nc3cc([N+](=O)[O-])ccc3[nH]2)cc1 | 6.83 | 6.12 | 33.9 (≈ 12.5 µg/mL) | 44.1 (≈ 16.3 µg/mL) | 27.2 | 62.3
O=C(O)CC(=O)Nc1ccc(-c2nc3cccnc3[nH]2)cc1 | 21.8 | 8.9 | 42.2 (≈ 12.5 µg/mL) | 42.2 (≈ 12.5 µg/mL) | 27.2 | 71.9
O=C(O)CCCCC(=O)Nc1ccc(-c2nc3cc([N+](=O)[O-])ccc3[nH]2)cc1 | 9.82 | 6.09 | 32.6 (≈ 12.5 µg/mL) | 32.6 (≈ 12.5 µg/mL) | 31.7 | 44.2
COc1ccc2[nH]c(-c3ccc(NC(=O)CSCC(=O)O)cc3)nc2c1 | 9.31 | 16 | 67.3 (≈ 25 µg/mL) | 67.3 (≈ 25 µg/mL) | 22.6 | > 100
O=C(O)CSCC(=O)Nc1ccc(-c2nc3cc([N+](=O)[O-])ccc3[nH]2)cc1 | 3.13 | 2.1 | 8.09 (≈ 3.12 µg/mL) | 17 (≈ 6.56 µg/mL) | 25.2 | 10.3
O=C(O)CCC(=O)Nc1ccc(-c2nc3cc([N+](=O)[O-])ccc3[nH]2)cc1 | 17.5 | 8.32 | 17 (≈ 6.01 µg/mL) | 17 (≈ 6.01 µg/mL) | 24.6 | 27.9
O=C(O)COCC(=O)Nc1ccc(-c2nc3cc([N+](=O)[O-])ccc3[nH]2)cc1 | 8.51 | 5.8 | 33.8 (≈ 12.5 µg/mL) | 47 (≈ 17.4 µg/mL) | 31.3 | 83.2
O=C(O)CSCC(=O)Nc1ccc(-c2nc3cc(Cl)ccc3[nH]2)cc1 | 13.8 | 12.1 | 4.15 (≈ 1.56 µg/mL) | 4.15 (≈ 1.56 µg/mL) | 23 | 9.72
O=C(O)CC(=O)Nc1ccc(-c2nc3ccccc3[nH]2)cc1 | 6.91 | 6.12 | 42.3 (≈ 12.5 µg/mL) | 21.2 (≈ 6.25 µg/mL) | 7.2 | 47.8
O=C(O)COCC(=O)Nc1ccc(-c2nc3cc(F)ccc3[nH]2)cc1 | 6.12 | 2.9 | 9.1 (≈ 3.12 µg/mL) | 9.1 (≈ 3.12 µg/mL) | 14.5 | 19.6
COC(=O)CCCC(=O)Nc1ccc(-c2nc3cc(F)ccc3[nH]2)cc1 | 18.6 | 10.7 | 70.3 (≈ 25 µg/mL) | 32.2 (≈ 11.4 µg/mL) | 33.8 | 59.3
O=C(O)c1cn(C2CC2)c2cc(N3CCNCC3)c(F)cc2c1=O [CIPROFLOXACIN] |  |  |  |  |  | 16.9
O=C(O)COCC(=O)Nc1ccc(-c2nc3ccccc3[nH]2)cc1 | 6.01 | 4.81 | 38.4 (≈ 12.5 µg/mL) | 46.9 (≈ 15.3 µg/mL) | 40 | 68.8
Cc1sc2nc(SCC(=O)Nc3ccc(Cl)c(C(=O)O)c3)nc(O)c2c1C | 77.3 | > 50 |  |  |  | 
CCOc1cc(/C=C(\C#N)c2nc3ccc(C)cc3[nH]2)ccc1OCC(=O)O | 82.1 | > 50 |  |  |  | 
CCc1cc(=O)nc(SCC(=O)Nc2cccc(C(=O)O)c2)[nH]1 | 65 | > 50 |  |  |  | 
CC(=O)Nc1ccc(OCC[n+]2ccc(CCS(=O)(=O)[O-])cc2)cc1 | 77.1 | 45.1 |  |  |  | 
Cc1cc2ncn(CC(O)COc3cccc(C(=O)O)c3)c2cc1C (stereo not drawn) | 12.9 | 3.13 |  |  |  | 
